From ChEMBL document CHEMBL4725484, “Oxetanyl Sulfoxide MMS-350 Ameliorates Pulmonary Fibrosis In Vitro, In Vivo, and Ex Vivo” (ACS Med Chem Lett, 2020) come the findings set out here.

The subject of series [1] is Primary lung fibroblast. As to the kind of experiment: Antifibrotic activity against TGFbeta1-induced fibrosis in human primary lung fibroblasts assessed as decrease in fibronectin protein level at 10 to 60 ug/ml measured after 72 hrs by immunoblotting analysis. It is filed as functional, tissue-based. The following applies: dose microg/ml 10-60, time 72.0 hrs. The essentials:
(§1)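 Primary human fibroblasts were exposed for 72 h to vehicle (DMSO), TGFβ1, or TGFβ1 plus compound at the indicated concentrations. Fibrotic factors in cell lysates and conditioned medium were detected by immunoblotting, with GAPDH as internal control.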
On the technique in general: Immunoblotting shows a protein as a band on a membrane.

Series [2] has as its system Primary lung fibroblast. Briefly: Antifibrotic activity against TGFbeta1-induced fibrosis in human primary lung fibroblasts assessed as decrease in alpha-SMA protein level at 10 to 60 ug/ml measured after 72 hrs by immunoblotting analysis. To be noted: dose microg/ml 10-60, time 72.0 hrs. In kind it is functional, tissue-based. An outline of the steps: as §1
For series [3], the system named is Primary lung fibroblast. Briefly: Antifibrotic activity against TGFbeta1-induced fibrosis in human primary lung fibroblasts assessed as decrease in collagen type-1 protein level at 10 to 60 ug/ml measured after 72 hrs by immunoblotting analysis. The following applies: dose microg/ml 10-60, time 72.0 hrs. In kind it is functional, tissue-based. The essentials:
as §1

The subject of series [4] is Primary lung fibroblast. As to the kind of experiment: Antifibrotic activity against TGFbeta1-induced fibrosis in human primary lung fibroblasts assessed as decrease in IGFBP-3 protein level at 10 to 60 ug/ml measured after 72 hrs by immunoblotting analysis. In kind it is functional, tissue-based. To be noted: dose microg/ml 10-60, time 72.0 hrs. The essentials: as §1

Series [5] relates to Primary lung fibroblast. As to the kind of experiment: Antifibrotic activity against TGFbeta1-induced fibrosis in human primary lung fibroblasts assessed as decrease in CTGF protein level at 10 to 60 ug/ml measured after 72 hrs by immunoblotting analysis. It is filed as functional, tissue-based. To be noted: dose microg/ml 10-60, time 72.0 hrs. An outline of the steps: as §1

In series [6] the test system is Primary lung fibroblast. Briefly: Antifibrotic activity against TGFbeta1-induced fibrosis in human primary lung fibroblasts assessed as decrease in IGFBP-3 protein level at 500 ug/ml measured after 72 hrs by immunoblotting analysis. In kind it is functional, tissue-based. To be noted: dose 500.0 µg/ml. The essentials: (§2)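 Primary human fibroblasts received vehicle, 10 ng/mL TGFβ1, 500 μg/mL compound, or TGFβ1 plus compound for 72 h. Vehicles were 4 mM HCl/0.1% BSA for TGFβ1 and 1× PBS for compound. Cell lysates and conditioned medium were immunoblotted with GAPDH as internal control. Densitometry is expressed as mean relative change versus vehicle or internal control ± SDEV, N = 3.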

Series [7] has as its system Primary lung fibroblast. As to the kind of experiment: Antifibrotic activity against TGFbeta1-induced fibrosis in human primary lung fibroblasts assessed as decrease in alpha-SMA protein level at 500 ug/ml measured after 72 hrs by immunoblotting analysis. It is filed as functional, tissue-based. To be noted: dose 500.0 µg/ml. An outline of the steps:
as §2

Series [8] deals with Mus musculus. Briefly: Antifibrotic activity against bleomycin-induced C57BL/6J mouse lung fibrosis model assessed as reduction in hydroxyproline level in lung at 2%, po via gavage administered as single dose measured on 14 days by hydroxyproline assay. To be noted: time day 14. In kind it is functional, organism-based. An outline of the steps: (§3)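 Mouse groups received PBS, bleomycin, or bleomycin plus 2% compound. Lung histology was assessed 14 days post-treatment. Lung COL1A2 mRNA was measured at 5 days, normalized to GAPDH. Lung hydroxyproline (total collagen) was measured at 14 days. Data are mean ± SD.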

Series [9] has as its system Primary lung fibroblast. Briefly: Antifibrotic activity against TGFbeta1-induced fibrosis in human primary lung fibroblasts assessed as decrease in IGFBP-3 protein level at 500 ug/ml treated at 30 mins to 6 hrs post TGFbeta1 stimulation by immunoblotting analysis. It is filed as functional, tissue-based. The following applies: dose 500.0 µg/ml, time 6.5 hrs. An outline of the steps:
(§4)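 Therapeutic-timing design in fibroblasts: 500 μg/mL compound was added together with 10 ng/mL TGFβ1 or 30 min to 6 h after TGFβ1. Profibrotic factors were then assessed by immunoblotting.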

Series [10] can be described thus: Lipophilicity, log P of the compound. It is filed as physicochemical. To be noted: octanol/water.
For series [11], the system named is Primary lung fibroblast. As to the kind of experiment: Antifibrotic activity in human primary lung fibroblasts assessed as decrease in fibronectin protein level at 500 ug/ml measured after 72 hrs by immunoblotting analysis. It is filed as functional, tissue-based. The following applies: dose 500.0 µg/ml. The essentials:
as §2

Series [12] is described as follows: Solubility of the compound in water. The following applies: buffer. It is filed as physicochemical.
Series [13] concerns Zone of skin. As to the kind of experiment: Antifibrotic activity against TGFbeta1-induced dermal fibrosis in human skin assessed as reduction in fibronectin expression level stimulated with TGFbeta1 for 24 hrs followed by compound treatment at 500 ug/ml measured after 72 hrs by qRT-PCR analysis. In kind it is functional, tissue-based. The following applies: Skin of body, dose 500.0 µg/ml. An outline of the steps: (§5)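 Human skin in organ culture was treated with vehicle (1× PBS) or 10 ng/mL TGFβ1, then given 500 μg/mL compound 24 h later. CTGF expression in whole skin was read 24 h after compound addition. COL1A1 and FN expression in whole skin were read 72 h after compound addition.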

Series [14] deals with Primary lung fibroblast. As to the kind of experiment: Antifibrotic activity in human primary lung fibroblasts assessed as decrease in IGFBP-3 protein level at 500 ug/ml measured after 72 hrs by immunoblotting analysis. It is filed as functional, tissue-based. To be noted: dose 500.0 µg/ml. An outline of the steps: as §2
Series [15] deals with Primary lung fibroblast. Briefly: Antifibrotic activity against TGFbeta1-induced fibrosis in human primary lung fibroblasts assessed as decrease in TGFbeta1-induced fibronectin protein level at 500 ug/ml treated at 30 mins to 6 hrs post TGFbeta1 stimulation by immunoblotting analysis. The following applies: dose 500.0 µg/ml, time 6.5 hrs. It is filed as functional, tissue-based. The essentials:
as §4

In series [16] the test system is Primary lung fibroblast. Briefly: Antifibrotic activity in human primary lung fibroblasts assessed as decrease in collagen type-1 protein level at 500 ug/ml measured after 72 hrs by immunoblotting analysis. It is filed as functional, tissue-based. The following applies: dose 500.0 µg/ml. An outline of the steps: as §2
In series [17] the test system is Primary lung fibroblast. Briefly: Antifibrotic activity against TGFbeta1-induced fibrosis in human primary lung fibroblasts assessed as decrease in collagen type-1 protein level at 500 ug/ml measured after 72 hrs by immunoblotting analysis. In kind it is functional, tissue-based. To be noted: dose 500.0 µg/ml. The essentials: as §2
Series [18] relates to Zone of skin. Briefly: Antifibrotic activity against TGFbeta1-induced dermal fibrosis in human skin assessed as reduction in CTGF expression level stimulated with TGFbeta1 for 24 hrs followed by compound treatment at 500 ug/ml measured after 24 hrs by QRT-PCR analysis. It is filed as functional, tissue-based. The following applies: Skin of body, dose 500.0 µg/ml. An outline of the steps: as §5

For series [19], the system named is Mus musculus. As to the kind of experiment: Antifibrotic activity against bleomycin-induced C57BL/6J mouse lung fibrosis model at 2%, po via gavage administered as single dose measured after 14 days by hematoxylin and eosin staining based microscopic analysis. In kind it is functional, organism-based. To be noted: time day 14. An outline of the steps: as §3

Series [20] deals with Primary lung fibroblast. Briefly: Antifibrotic activity in against TGFbeta1-induced fibrosis in human primary lung fibroblasts assessed as decrease in collagen type-1 protein level at 500 ug/ml treated at 30 mins to 6 hrs post TGFbeta1 stimulation by immunoblotting analysis. It is filed as functional, tissue-based. The following applies: dose 500.0 µg/ml, time 6.5 hrs. The essentials: as §4

Series [21] can be described thus: Toxicity in bleomycin-induced C57BL/6J mouse lung fibrosis model assessed as improvement in mouse survival relative to control. The following applies: in vivo.
Series [22] concerns Primary lung fibroblast. Briefly: Antifibrotic activity in human primary lung fibroblasts assessed as decrease in CTGF protein level at 500 ug/ml measured after 72 hrs by immunoblotting analysis. It is filed as functional, tissue-based. To be noted: dose 500.0 µg/ml. An outline of the steps:
as §2

For series [23], the system named is Primary lung fibroblast. Briefly: Antifibrotic activity against TGFbeta1-induced fibrosis in human primary lung fibroblasts assessed as decrease in alpha-SMA protein level at 500 ug/ml treated at 30 mins to 6 hrs post TGFbeta1 stimulation by immunoblotting analysis. In kind it is functional, tissue-based. The following applies: dose 500.0 µg/ml, time 6.5 hrs. An outline of the steps: as §4

Series [24] deals with Mus musculus. Briefly: Antifibrotic activity against bleomycin-induced C57BL/6J mouse lung fibrosis model assessed as reduction in COL1A2 mRNA level at 2%, po via gavage administered as single dose measured within 5 days by qRT-PCR analysis. The following applies: time day <=5. It is filed as functional, organism-based. An outline of the steps: as §3
For orientation: Real-time PCR tracks product formation cycle by cycle.

The subject of series [25] is Primary lung fibroblast. As to the kind of experiment: Antifibrotic activity against TGFbeta1-induced fibrosis in human primary lung fibroblasts assessed as decrease in fibronectin protein level at 500 ug/ml measured after 72 hrs by immunoblotting analysis. It is filed as functional, tissue-based. The following applies: dose 500.0 µg/ml. An outline of the steps: as §2

The test system of series [26] is Primary lung fibroblast. As to the kind of experiment: Antifibrotic activity against TGFbeta1-induced fibrosis in human primary lung fibroblasts assessed as decrease in CTGF protein level at 500 ug/ml treated at 30 mins to 6 hrs post TGFbeta1 stimulation by immunoblotting analysis. In kind it is functional, tissue-based. The following applies: dose 500.0 µg/ml, time 6.5 hrs. An outline of the steps:
as §4

Series [27] deals with Primary lung fibroblast. As to the kind of experiment: Antifibrotic activity against TGFbeta1-induced fibrosis in human primary lung fibroblasts assessed as decrease in CTGF protein level at 500 ug/ml measured after 72 hrs by immunoblotting analysis. It is filed as functional, tissue-based. The following applies: dose 500.0 µg/ml. An outline of the steps: as §2
The subject of series [28] is Zone of skin. As to the kind of experiment: Antifibrotic activity against TGFbeta1-induced dermal fibrosis in human skin assessed as reduction in COL1A1 expression level stimulated with TGFbeta1 for 24 hrs followed by compound treatment at 500 ug/ml measured after 72 hrs by qRT-PCR analysis. The following applies: Skin of body, dose 500.0 µg/ml. In kind it is functional, tissue-based. An outline of the steps:
as §5

In series [29] the test system is Primary lung fibroblast. Briefly: Antifibrotic activity in human primary lung fibroblasts assessed as decrease in alpha-SMA protein level at 500 ug/ml measured after 72 hrs by immunoblotting analysis. In kind it is functional, tissue-based. The following applies: dose 500.0 µg/ml. The essentials:
as §2

For series [30], the system named is Primary lung fibroblast. Briefly: Antifibrotic activity against TGFbeta1-induced fibrosis in human primary lung fibroblasts assessed as decrease in COL1A1 expression level at 91 to 500 ug/ml measured after 48 hrs by qRT-PCR analysis. The following applies: dose microg/ml 500, time 48.0 hrs, in the assay text read “at 500 ug/ml” for “at 91 to 500 ug/ml”. In kind it is functional, tissue-based. An outline of the steps:
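Primary fibroblasts were treated for 48 h with TGFβ1 with or without compound (500 μg/mL). Extracted RNA was used for real-time PCR of COL1A1. N = 4, mean ± SD.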

The structures appear in SMILES notation. The source made the active and inactive calls. The rule behind the calls is not given here.

As to `CC1(C[S+]([O-])c2ccccc2)COC1` (racemic), the result in [1], in series [2], in [3], in series [4] and in series [5] was Active.

`CC1(C[S+]([O-])CC2(C)COC2)COC1`: the result in series [6], in [7], in [8], in series [9], in [11] and in series [13] was Active. The result in series [14], in [15], in [16], in series [17], in series [18] and in series [19] was Active. In addition, the result in [20], in series [22], in series [23], in series [24], in series [25] and in series [26] was Active. Moreover, the outcome in [27], in [28] and in [29] was Active. Besides, the lipophilicity (logP) – broadly, the decadic logarithm of the partition coefficient of the neutral form, usually between octanol and water – in series [10] is -0.7. Besides, in series [12], the solubility result was “Soluble”. In addition, the Activity in series [21] was 87.5%.

As to `[O-][S+](CC1(F)COC1)c1cccc(F)c1` (racemic), the result in series [30] was Active.
